SMILES strings stand for the structures. A value given as a limit tells only on which side of the number the result lay.

Usually Ki stands for a measure of affinity in units of concentration, obtained from inhibition or displacement. Low values mean a stronger hold on the target, high ones a looser hold on the target. What is called inhibition is how much of the control response was suppressed. High values mean a strong effect, low ones a weak effect. The IC30 is the point of the concentration-response curve where the effect stands at 30%.

Data set [1] addresses T1, Alpha-1D adrenergic receptor (Homo sapiens, UniProt P25100).
T1 sequence (P25100 whole entry): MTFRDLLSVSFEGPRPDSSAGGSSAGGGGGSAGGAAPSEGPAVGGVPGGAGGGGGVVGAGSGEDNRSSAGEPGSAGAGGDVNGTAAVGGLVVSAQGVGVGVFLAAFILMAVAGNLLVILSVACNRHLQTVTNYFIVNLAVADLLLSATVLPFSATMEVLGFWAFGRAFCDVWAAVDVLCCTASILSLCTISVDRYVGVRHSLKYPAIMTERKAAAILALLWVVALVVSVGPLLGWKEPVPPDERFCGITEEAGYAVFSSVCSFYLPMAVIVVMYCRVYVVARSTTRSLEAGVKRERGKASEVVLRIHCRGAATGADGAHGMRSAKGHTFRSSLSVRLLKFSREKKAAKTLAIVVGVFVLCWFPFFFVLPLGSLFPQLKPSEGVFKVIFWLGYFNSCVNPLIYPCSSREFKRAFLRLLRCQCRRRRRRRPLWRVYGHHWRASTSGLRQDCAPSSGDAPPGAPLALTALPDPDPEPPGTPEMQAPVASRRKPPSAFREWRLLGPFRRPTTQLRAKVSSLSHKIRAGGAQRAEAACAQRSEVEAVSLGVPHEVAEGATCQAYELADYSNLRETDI
As to the kind of experiment: Displacement of 7-methoxy-[3H]-prazosin from human alpha1D-adrenoreceptor expressed in CHOK1 cell membranes after 60 mins by TopCount liquid scintillation counting method. The procedure, abridged:
(§1)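 Membranes (10 µg protein per receptor subtype) incubated with 2.5 nmol/L 7-methoxy-[3H]-prazosin and test compound at 12 concentrations. Buffer: 50 mmol/L Tris-HCl pH 7.5, 10 mmol/L MgCl2, 5 mmol/L EDTA, 0.5% BSA. Incubated 60 min at room temperature, then filtered on GF/C and washed with Tris-HCl. Nonspecific binding set with 10 µmol/L phentolamine. IC50 from logistic regression; Ki = IC50/(1 + [ligand]/Kd).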

A further data set has as its target CYP3A4 (Homo sapiens, UniProt P08684). As to the kind of experiment: Inhibition of human microsomal CYP3A4 at 10 uM after 10 mins by LC-MS/MS analysis relative to control. It is filed as ADME. The conditions noted are these: microsomes. In short, it runs like this:
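Reversible inhibition test. Midazolam substrate incubated with 0.1 mg/mL human liver microsomes and 10 µM test compound for 10 min at 37 °C. Stopped with acetonitrile/water.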

Data set [2] addresses T2, Alpha-1B adrenergic receptor (Homo sapiens, UniProt P35368).
T2 sequence (P35368 whole entry): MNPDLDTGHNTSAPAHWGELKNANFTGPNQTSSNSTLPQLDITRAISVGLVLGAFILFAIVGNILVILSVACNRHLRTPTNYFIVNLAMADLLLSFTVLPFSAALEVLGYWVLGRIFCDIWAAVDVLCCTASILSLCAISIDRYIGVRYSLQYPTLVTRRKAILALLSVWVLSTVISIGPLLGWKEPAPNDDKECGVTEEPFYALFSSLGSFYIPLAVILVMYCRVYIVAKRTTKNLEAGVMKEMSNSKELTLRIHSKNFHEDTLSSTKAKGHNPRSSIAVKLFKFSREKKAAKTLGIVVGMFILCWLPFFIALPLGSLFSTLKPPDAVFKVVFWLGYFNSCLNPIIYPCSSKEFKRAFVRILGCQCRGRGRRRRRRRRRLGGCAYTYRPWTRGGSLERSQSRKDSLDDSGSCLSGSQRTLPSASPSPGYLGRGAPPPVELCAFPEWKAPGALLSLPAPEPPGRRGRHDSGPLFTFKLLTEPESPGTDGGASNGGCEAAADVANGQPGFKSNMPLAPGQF
As to the kind of experiment: Displacement of 7-methoxy-[3H]-prazosin from human alpha1B-adrenoreceptor expressed in CHOK1 cell membranes after 60 mins by TopCount liquid scintillation counting method. The procedure, abridged: as §1

Data set [3] has as its target T3, Alpha-1A adrenergic receptor (Homo sapiens, UniProt P35348).
T3 sequence (P35348 whole entry): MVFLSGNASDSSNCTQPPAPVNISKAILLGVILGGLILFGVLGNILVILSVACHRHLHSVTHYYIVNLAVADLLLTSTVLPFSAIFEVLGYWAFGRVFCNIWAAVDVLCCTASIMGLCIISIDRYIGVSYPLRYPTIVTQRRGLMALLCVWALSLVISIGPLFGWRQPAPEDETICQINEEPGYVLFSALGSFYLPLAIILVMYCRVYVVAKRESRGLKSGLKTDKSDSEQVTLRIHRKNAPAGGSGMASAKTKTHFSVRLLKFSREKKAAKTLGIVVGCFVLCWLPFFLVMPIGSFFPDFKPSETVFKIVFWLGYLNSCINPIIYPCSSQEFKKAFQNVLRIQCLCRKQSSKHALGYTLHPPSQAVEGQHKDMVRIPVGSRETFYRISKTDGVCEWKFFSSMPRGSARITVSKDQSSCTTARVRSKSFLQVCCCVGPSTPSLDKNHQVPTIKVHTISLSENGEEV
As to the kind of experiment: Displacement of 7-methoxy-[3H]-prazosin from human alpha1A-adrenoreceptor expressed in CHOK1 cell membranes after 60 mins by TopCount liquid scintillation counting method. The procedure, abridged: as §1

In data set [4] the target is T4, Alpha-1D adrenergic receptor (Rattus norvegicus) (UniProt P23944).
T4 sequence (whole entry): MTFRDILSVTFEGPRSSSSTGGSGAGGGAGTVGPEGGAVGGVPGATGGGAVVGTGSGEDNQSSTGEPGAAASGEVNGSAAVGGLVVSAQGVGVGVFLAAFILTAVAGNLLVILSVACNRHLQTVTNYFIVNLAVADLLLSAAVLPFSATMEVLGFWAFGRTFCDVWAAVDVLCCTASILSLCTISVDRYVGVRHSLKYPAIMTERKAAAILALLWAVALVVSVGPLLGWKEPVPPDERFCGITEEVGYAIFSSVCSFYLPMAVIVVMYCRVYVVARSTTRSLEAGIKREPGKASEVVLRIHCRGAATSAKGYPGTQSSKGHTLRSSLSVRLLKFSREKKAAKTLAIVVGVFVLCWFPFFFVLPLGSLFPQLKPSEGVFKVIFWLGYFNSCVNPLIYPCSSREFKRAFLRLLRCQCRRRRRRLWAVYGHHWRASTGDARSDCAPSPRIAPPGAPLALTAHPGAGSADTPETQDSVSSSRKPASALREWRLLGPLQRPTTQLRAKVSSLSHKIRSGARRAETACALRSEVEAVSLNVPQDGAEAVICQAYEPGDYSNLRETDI
In words: Antagonist activity at alpha1D-adrenoreceptor in Wistar rat bladder strips assessed as relaxation of PHE-induced contractile response after 30 mins. It is filed as functional.

The species entered for data set [5] is Homo sapiens. In words: Selectivity ratio of Ki for human alpha1A-adrenoreceptor to Ki for human alpha1D-adrenoreceptor.
For data set [6], the species on record is Homo sapiens. As to the kind of experiment: Selectivity ratio of Ki for human alpha1B-adrenoreceptor to Ki for human alpha1D-adrenoreceptor.

Chain of CYP3A4 (P08684 whole entry): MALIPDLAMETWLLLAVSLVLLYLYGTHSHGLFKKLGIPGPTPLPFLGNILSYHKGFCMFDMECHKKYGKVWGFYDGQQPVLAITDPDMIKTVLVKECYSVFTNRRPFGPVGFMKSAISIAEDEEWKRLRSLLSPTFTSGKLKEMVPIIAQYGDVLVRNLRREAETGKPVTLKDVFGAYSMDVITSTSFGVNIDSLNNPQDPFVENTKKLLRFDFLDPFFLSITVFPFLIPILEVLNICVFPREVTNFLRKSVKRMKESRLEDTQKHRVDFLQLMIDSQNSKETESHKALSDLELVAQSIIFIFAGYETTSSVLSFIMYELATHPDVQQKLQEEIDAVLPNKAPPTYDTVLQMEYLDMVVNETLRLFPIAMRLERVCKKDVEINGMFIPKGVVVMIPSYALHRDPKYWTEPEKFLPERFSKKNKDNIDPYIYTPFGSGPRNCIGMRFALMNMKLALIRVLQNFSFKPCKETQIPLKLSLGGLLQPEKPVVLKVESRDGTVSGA

`COc1ccc2c(c1)S(=O)(=O)CCC2NCCOc1cc(F)ccc1F` (stereo unspecified): the Ki in data set [1] turned out to be 38 nM. The same compound came in with an inhibition at 10 min, 10 µM against CYP3A4 of 34.3%.
Take `CS(=O)(=O)c1ccccc1CNCCOc1cc(F)ccc1Cl`: the Ki was 4.3 nM in data set [1], over 120 nM in data set [2] and over 270 nM in data set [3]. Further, the IC30 in data set [4] turned out to be 140 nM.
In turn, `O=S1(=O)CCC(NCCOc2cc(F)ccc2F)c2ccccc21` (stereo unspecified) gave a Ki in data set [1] of 17 nM. The same compound showed an inhibition at 10 min, 10 µM against CYP3A4 of 26.5%.
On to `CNc1ccc2c(c1)[C@@H](NCCOc1cc(F)ccc1F)CCS2(=O)=O`, for which the values for the Ki in data set [1], in data set [2] and in data set [3] were 0.3 nM, 150 nM and 130 nM, respectively. Moreover, the Ratio Ki in the data set listed under Homo sapiens [5] stood at 430; in the data set listed under Homo sapiens [6] it was 500. Further, the IC30 in data set [4] is 5.5 nM. For the same compound, on CYP3A4, the inhibition at 10 min, 10 µM was 20.7%.
For the compound `COc1cccc2c1C(NCCOc1cc(F)ccc1F)CCS2(=O)=O` (stereo unspecified), the inhibition constant (Ki) in data set [1] came out at 9.5 nM. The inhibition at 10 min, 10 µM against CYP3A4 was 28.6%.
With `CS(=O)(=O)c1ccccc1CCNCCOc1cc(F)ccc1Cl`, the Ki in data set [1] stood at 8.6 nM; in data set [2], 30 nM; in data set [3], 150 nM.
Take `COc1ccc2c(c1)C(NCCOc1cc(F)ccc1F)CCS2(=O)=O` (stereo unspecified): in data set [1], the affinity, expressed as Ki, was 1.5 nM. The compound further registered an inhibition at 10 min, 10 µM against CYP3A4 of 22.7%.
With `O=S1(=O)CC(NCCOc2cc(F)ccc2Cl)c2ccccc21` (stereo unspecified), the results for the Ki in data set [1], in data set [2] and in data set [3] were over 94 nM, over 120 nM and over 270 nM, respectively.
In data set [1], `O=S1(=O)CCC(NCCOc2cc(F)ccc2F)c2cc(F)ccc21` (stereo unspecified) displayed a Ki of 12 nM. On CYP3A4, this compound yielded an inhibition at 10 min, 10 µM of 23.1%.
For the compound `CS(=O)(=O)c1ccc(Cl)cc1CNCCOc1cc(F)ccc1Cl`, the Ki is 17 nM in data set [1], 1100 nM in data set [2] and 1800 nM in data set [3]. Besides, the figures for the Ratio Ki in the data set filed under Homo sapiens [5] and in the data set filed under Homo sapiens [6] were 110 and 65, respectively. In data set [4], the IC30 turned out to be 250 nM.
For `CS(=O)(=O)c1ccccc1CCCNCCOc1cc(F)ccc1Cl`, the results for the Ki in data set [1], in data set [2] and in data set [3] were 9.1 nM, 44 nM and 50 nM, respectively.
In the same order, the values of `Fc1ccc(Cl)c(OCCNCc2cccc(Cl)c2)c1` are 65 nM, over 120 nM and over 270 nM.
With `O=S1(=O)CCC(NCCOc2cc(F)ccc2Cl)c2ccccc21` (stereo unspecified), the Ki in data set [1] is 3.9 nM; in data set [2], over 120 nM; in data set [3] it was over 270 nM. Further, the IC30 in data set [4] was found to be 54 nM. Moreover, the inhibition at 10 min, 10 µM against CYP3A4 was found to be 52.3%.
Regarding `CNc1ccc2c(c1)[C@H](NCCOc1cc(F)ccc1F)CCS2(=O)=O`, the Ki in data set [1] is 62 nM; in data set [2] it was over 1200 nM; in data set [3] it was 1200 nM. Moreover, the Ratio Ki in the data set listed under Homo sapiens [5] is 19; in the data set listed under Homo sapiens [6], over 20. At CYP3A4, this compound gave an inhibition at 10 min, 10 µM of 26.7%.
The compound `NC(=O)c1ccc2c(c1)C(NCCOc1cc(F)ccc1F)CCS2(=O)=O` (stereo unspecified) yielded an inhibition constant Ki in data set [1] of 86 nM. This compound gave an inhibition at 10 min, 10 µM on CYP3A4 of 12.5%.
As for `CC(NCCOc1cc(F)ccc1Cl)c1ccccc1S(C)(=O)=O` (stereo unspecified), the Ki in data set [1] is over 94 nM; in data set [2], over 120 nM; in data set [3], over 270 nM.
Take `COc1cccc2c1S(=O)(=O)CCC2NCCOc1cc(F)ccc1F` (stereo unspecified): in data set [1], the inhibition constant Ki is 170 nM. Besides, at CYP3A4, the inhibition at 10 min, 10 µM stood at 17.1%.
The like results for `CS(=O)(=O)c1ccc2c(c1)C(NCCOc1cc(F)ccc1F)CCS2(=O)=O` (stereo unspecified) were, in that order, 310 nM and 5.2%.
Turning to `CNc1ccc2c(c1)C(NCCOc1cc(F)ccc1F)CCS2(=O)=O` (stereo unspecified), the values for the inhibitory constant (Ki) in data set [1], in data set [2] and in data set [3] were 0.85 nM, 430 nM and 350 nM, respectively. Also, the results for the Ratio Ki in the data set filed under Homo sapiens [5] and in the data set filed under Homo sapiens [6] were 410 and 510, respectively. Moreover, in data set [4], the IC30 was 80 nM. Besides, the inhibition at 10 min, 10 µM at CYP3A4 is 26.1%.

For the origin of these results see ChEMBL document CHEMBL4190310, “Identification of 3,4-dihydro-2H-thiochromene 1,1-dioxide derivatives with a phenoxyethylamine group as highly potent and selective α1D adrenoceptor antagonists” (Eur J Med Chem, 2017).
